Among the data in ChEMBL document CHEMBL4680319, “Synthesis and evaluation of tiaprofenic acid-derived UCHL5 deubiquitinase inhibitors” (Bioorg Med Chem, 2021) are IC50, Ratio IC50 and inhibition values, retold here.

pIC50: −log10 of the molar value. Active and inactive are the calls of the source. The rule behind the calls is not given here.

Assay [1] addresses T1, Ubiquitin carboxyl-terminal hydrolase isozyme L5 (Homo sapiens, UniProt Q9Y5K5).
T1 sequence (Q9Y5K5 whole entry): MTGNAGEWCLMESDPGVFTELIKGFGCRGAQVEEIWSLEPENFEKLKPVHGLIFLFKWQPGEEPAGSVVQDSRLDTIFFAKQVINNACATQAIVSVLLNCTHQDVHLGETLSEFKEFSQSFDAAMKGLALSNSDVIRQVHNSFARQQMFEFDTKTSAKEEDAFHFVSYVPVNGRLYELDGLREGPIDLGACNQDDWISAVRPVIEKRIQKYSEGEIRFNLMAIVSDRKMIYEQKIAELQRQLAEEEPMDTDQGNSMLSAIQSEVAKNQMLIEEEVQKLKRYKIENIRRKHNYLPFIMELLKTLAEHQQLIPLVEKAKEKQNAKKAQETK
As to the kind of experiment: Inhibition of N-terminal His6-tagged recombinant human UCHL5 expressed in Escherichia coli BL21 (DE3) codon cells assessed as reduction in cleavage of Ubiquitin-Rhodamine110-glycine to Ubiquitin and Rhodamine110-glycine using Ub-Rho 110 as substrate incubated for 30 mins by fluorescence based assay. Put shortly:
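His-tagged human UCHL5 from pET151 in E. coli BL21(DE3) codon+ RIL, Ni-NTA purified; 0.464 nM enzyme, 1 μM Ub-Rho in 50 mM Tris-HCl pH 7.5, 150 mM NaCl, 0.1 mg/ml ovalbumin, 0.5 mM EDTA, 2.5 mM DTT; started by enzyme addition.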

Assay [2] addresses T2, Ubiquitin carboxyl-terminal hydrolase isozyme L5 (Homo sapiens) (UniProt Q9Y5K5).
T2 sequence (whole entry): T1 sequence (Q9Y5K5 whole entry)
As to the kind of experiment: Potency index, ratio of (R)-tiaprofenic acid IC50 to test compound IC50 for inhibition of N-terminal His6-tagged recombinant human UCHL5 expressed in Escherichia coli BL21 (DE3) codon cells incubated for 30 mins by fluorescence based assay.

The target of assay [3] is Ubiquitin carboxyl-terminal hydrolase isozyme L1 (Homo sapiens) (UniProt P09936). As to the kind of experiment: (§1) Inhibition of recombinant human N-terminal MET and His6-tagged UCHL1 (Gln2 to Ala223 residues) expressed in Escherichia coli assessed as reduction in cleavage of Ubiquitin-Rhodamine110-glycine to Ubiquitin and Rhodamine110-glycine using Ub-Rho 110 as substrate incubated for 30 mins by fluorescence based assay. Put shortly:
(§2)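 Commercial enzymes at UCHL1 1.2 nM or UCHL3 32 pM, with 1 μM Ub-Rho in 50 mM Tris-HCl pH 7.5, 150 mM NaCl, 0.1 mg/ml ovalbumin, 0.5 mM EDTA, 2.5 mM DTT.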

The target in assay [4] is T3, Ubiquitin carboxyl-terminal hydrolase isozyme L1 (Homo sapiens, UniProt P09936).
T3 sequence (P09936 whole entry): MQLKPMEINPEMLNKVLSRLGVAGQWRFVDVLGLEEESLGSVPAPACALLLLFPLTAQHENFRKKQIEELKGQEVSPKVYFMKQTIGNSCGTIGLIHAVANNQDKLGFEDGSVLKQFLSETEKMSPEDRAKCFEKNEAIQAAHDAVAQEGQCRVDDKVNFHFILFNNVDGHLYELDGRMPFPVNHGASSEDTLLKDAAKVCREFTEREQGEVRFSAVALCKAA
Described as §1. In outline: as §2

Assay [5] deals with T4, Ubiquitin carboxyl-terminal hydrolase isozyme L3 (Homo sapiens) (UniProt P15374).
T4 sequence (whole entry): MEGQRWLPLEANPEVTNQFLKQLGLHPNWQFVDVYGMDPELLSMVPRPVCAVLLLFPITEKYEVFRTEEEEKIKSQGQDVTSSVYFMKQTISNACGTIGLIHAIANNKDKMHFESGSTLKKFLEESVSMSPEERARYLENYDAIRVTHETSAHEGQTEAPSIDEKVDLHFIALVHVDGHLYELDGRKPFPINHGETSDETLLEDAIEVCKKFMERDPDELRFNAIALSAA
As to the kind of experiment: (§3) Inhibition of recombinant human UCHL3 assessed as reduction in cleavage of Ubiquitin-Rhodamine110-glycine to Ubiquitin and Rhodamine110-glycine using Ub-Rho 110 as substrate incubated for 30 mins by fluorescence based assay. Put shortly: as §2

In assay [6] the target is T5, Ubiquitin carboxyl-terminal hydrolase isozyme L3 (Homo sapiens, UniProt P15374).
T5 sequence (P15374 whole entry): T4 sequence (whole entry)
The assay is described as §3. In outline:
as §2

Assay [7] has as its target T2, Ubiquitin carboxyl-terminal hydrolase isozyme L5 (Homo sapiens). The assay is described as follows: Inhibition of UCHL5 in human MDA-MB-231 cells assessed as reduction in enzyme-Ub-VS conjugation at 25 to 50 uM preincubated for 30 mins followed by incubation with Ub-VS for 11 mins in presence of Ub-VS by Western blot analysis. Format: cell-based. The conditions noted are these: dose 25-50 µM, time 41.0 min. Put shortly: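 Lysate (20 μg protein) preincubated with inhibitor 30 min at RT in same buffer without detergent, then Ub-VS 1 μM for 11 min at RT; SDS quench, 12% SDS-PAGE, anti-UCHL5 and β-actin blot; 2 independent experiments.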

The species entered for the next assay is Homo sapiens. The assay is described as follows: Inhibition of N-terminal His6-tagged recombinant human UCHL5 […] N-terminal GST/His6-tagged RPN13 in Escherichia coli BL21 (DE3) codon cells assessed as reduction in cleavage of Ubiquitin-Rhodamine110-glycine to Ubiquitin and Rhodamine110-glycine using Ub-Rho 110 as substrate at 100 uM incubated for 30 mins by fluorescence based assay relative to control. In outline: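 UCHL5 (0.464 nM, His-tagged, Ni-NTA purified from E. coli) combined with separately expressed Rpn13 (915 nM); each derivative tested at 100 μM. Buffer 50 mM Tris-HCl pH 7.5, 150 mM NaCl, 0.1 mg/ml ovalbumin, 0.5 mM EDTA, 2.5 mM DTT. Reaction started with UCHL5; Ub-Rho 1 μM; fluorescence ex 485/em 535 nm read over 30 min at RT. n = 2 independent experiments.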

Regarding `Nc1ccc(-c2cn(Cc3cc(C(=O)O)cc(-c4ccccc4C(=O)O)c3)nn2)cc1`, the pIC50 in assay [1] is 4.09.
Consider `O=C(O)c1cc(Cn2cc(-c3ccc(NC(=O)c4ccccc4)cc3)nn2)cc(-c2ccccc2C(=O)O)c1`, for which the pIC50 in assay [1] was 3.67.
Still for that read-out and setting: as for `CC(C(=O)O)c1ccc(C(=O)c2cccc(-c3occc3C(=O)O)c2)s1` (stereo not given), the figure is 4.12; as for `O=C(O)c1cc(Cn2cc(-c3cccnc3)nn2)cc(-c2ccccc2C(=O)O)c1`, 3.60.
Regarding `Nc1cccc(-c2cn(Cc3cc(C(=O)O)cc(-c4ccccc4C(=O)O)c3)nn2)c1`, the pIC50 in assay [1] was 4.14.
With `CC(C(=O)O)c1ccc(C(=O)c2ccccc2)s1` (stereo not given) [TIAPROFENIC ACID], the pIC50 in assay [1] is 2.53.
Consider `Nc1ccc(-c2cn(Cc3cccc(-c4ccccc4C(=O)O)c3)nn2)cc1`, for which the pIC50 in assay [1] was 3.94.
For the molecule `CC(C(=O)O)c1ccc(C(=O)c2cccc(-c3ccccc3C(=O)O)c2)s1` (stereo not given), in assay [2], the Ratio IC50 amounted to 33. For the same molecule, the pIC50 in assay [1] was 4.05.
For `NS(=O)(=O)Nc1ccc(-c2cn(Cc3cc(C(=O)O)cc(-c4ccccc4C(=O)O)c3)nn2)cc1`, in assay [1], the pIC50 is 4.07.
`Nc1ccc(-c2cn(Cc3cc(C(=O)O)cc(-c4ccc(C(=O)O)cc4)c3)nn2)cc1`: the pIC50 in assay [1] is 3.55.
On the same count and under the same terms, as for `CC(=O)Nc1cccc(-c2cn(Cc3cc(C(=O)O)cc(-c4ccccc4C(=O)O)c3)nn2)c1`, the figure is 4.02.
In the case of `Nc1ccc(-c2cn(Cc3cc(C(=O)O)cc(-c4cccc(C(=O)O)c4)c3)nn2)cc1`, the inhibition entry in assay [3] was “Dose-dependent effect”; in assay [5], “Dose-dependent effect”; in the assay listed under Homo sapiens, 70%. The values for the pIC50 in assay [4], in assay [6] and in assay [1] were 4.04, 4.13 and 4.48, respectively. Moreover, the inhibition entry in assay [7] was “Active”.
Consider `CC(=O)Nc1ccc(-c2cn(Cc3cc(C(=O)O)cc(-c4ccccc4C(=O)O)c3)nn2)cc1`, for which the pIC50 in assay [1] is 4.09.
